LMPTP inh = blocks human LMPTP phosphatase. P24666. recombinant LMPTP-A, OMFP fluorogenic substrate, fluorescence intensity. inhibition, % at 20 µM. 360,000 tested, 0.22% active. AID 651560;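 active means compounds that cut the enzyme signal by at least half of the control window in the single-dose screen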;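 further: plate controls were DMSO wells with enzyme plus substrate for no effect and substrate without enzyme for full effect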
Target sequence (P24666 whole entry, looked up): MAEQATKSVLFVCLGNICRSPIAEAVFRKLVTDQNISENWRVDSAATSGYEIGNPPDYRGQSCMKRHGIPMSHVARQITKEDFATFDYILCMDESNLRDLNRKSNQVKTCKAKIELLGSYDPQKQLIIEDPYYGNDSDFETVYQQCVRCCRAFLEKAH
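Test system: LMPTP-A phosphatase enzyme; input: 0.625 nM LMPTP-A final; reagent: OMFP substrate, 400 µM final; compound dosing: 20 µM single dose, 3% DMSO; incubation: 50 min dark incubation at room temperature; measured by: endpoint fluorescence intensity from OMFP dephosphorylation; measure: % inhibition relative to no-enzyme and uninhibited control wells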
DNMT1 inh = inhibitors of human DNMT1. AID 588458. DNMT1 molecular beacon, Hinp1I cleavage, fluorescence. inhibition (reported as % activation of signal), % at 10 µM. 360,000 tested, 0.83% active; in the data active means inhibition above about 50%
Scp-1 inhibitor = Scp-1 (human) phosphatase inhibition; inhibition, % at 20 µM; 340,000 tested, 0.88% active; Recombinant Scp1, phosphopeptide, malachite green phosphate absorbance;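 active means inhibition above about 50% at 20 µM, limit read from the data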;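 further: plate controls were DMSO wells with enzyme for no effect and wells lacking enzyme for full effect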
Target sequence (Q9GZU7 76-261 limits assumed): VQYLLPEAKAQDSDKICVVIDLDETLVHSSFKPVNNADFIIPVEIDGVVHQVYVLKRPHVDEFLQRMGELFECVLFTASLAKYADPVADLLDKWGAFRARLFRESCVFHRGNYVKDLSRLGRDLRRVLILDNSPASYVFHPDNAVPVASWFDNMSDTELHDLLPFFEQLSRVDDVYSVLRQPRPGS
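Times: enzyme reaction 45 min at room temperature, colour 5 min, stabilisation 30 min. Material: SCP-1 catalytic fragment, aa 76-261. Medium: Acidic Tris acetate buffer with magnesium and detergent. Signal: colorimetric free-phosphate detection, absorbance 630 nm. Read-out basis: % inhibition of SCP-1 phosphate liberation. Reagent: Phosphorylated 17-residue peptide substrate.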
SUMO1-SIM PPI = alters human SUMO1 binding to SIM partners | 360,000 tested, 0.33% active | SUMO1 binding to a labelled peptide, TR-FRET, 1 h | AID 602429 | inhibition, % at 20 µM; in the data active means inhibition above about 37%
Target sequence (P63165 whole entry, looked up): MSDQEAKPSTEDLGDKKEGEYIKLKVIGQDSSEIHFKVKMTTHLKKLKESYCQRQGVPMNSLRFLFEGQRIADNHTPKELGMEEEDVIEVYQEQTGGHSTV
STEP block = blocks human striatal-enriched tyrosine phosphatase; recombinant STEP, OMFP fluorogenic substrate, fluorescence; inhibition, % at 20 µM; 360,000 tested, 0.25% active; AID 588621;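 active means inhibition at 20 µM, scaled per plate between control wells, above about 37%, limit read from the data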;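 further: 0% = DMSO with enzyme and substrate and 100% = substrate only without enzyme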
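Material: STEP (striatal-enriched tyrosine phosphatase) enzyme, cell-free; Compound dosing: 20 µM single dose in 1% DMSO; Technique: fluorescence read at 480 nm ex / 540 nm em; Times: reaction 20 min, ambient temperature; Medium: 50 mM Bis-Tris pH 6.0 with 2.5 mM DTT and 0.005% Tween 20; Also added: OMFP at 25 µM.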
Scp-1 conf = confirmation of human Scp-1 phosphatase inhibitors. shares compounds with Scp-1 inhibitor. recombinant SCP-1 catalytic domain, phosphate release, malachite green absorbance. inhibition, % at 20 µM. 2,500 tested, 61% active. AID 540281;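 further: plate controls were DMSO with enzyme for no effect and buffer wells lacking enzyme for full effect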
Scp-1 MG ctr = interferes with malachite green readout, flagging false Scp-1 hits. Colorimetric interference counterscreen, malachite green absorbance 630 nm. shares compounds with Scp-1 inhibitor. 2,500 tested, under 10 active. apparent inhibition (interference), % at 20 µM. AID 540313;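 further: compounds added after enzyme reaction finished so only phosphate colour detection is probed; plate controls were DMSO wells with completed Scp-1 reaction for no effect and substrate wells lacking enzyme for full effect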
Scp1 DSF = validation of human Scp-1 inhibitors by thermal shift binding. 1,500 tested, 25% active. Recombinant SCP1, Sypro Orange thermal shift Tm. shares compounds with Scp-1 inhibitor. thermal shift relative to vanadate control, % at 40 µM;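 active means substances whose mean melting-temperature shift, as a percentage of the reference inhibitor's shift, reaches about 5.3%, limit read from the data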;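 further: 0% = Tm of DMSO wells and 100% = Tm with sodium orthovanadate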
Active calls of the source: *; . = not tested or not shown. A selection: hits, their analogues and other compounds. The true share with any hit is near 1.7%.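 How the source made its calls, unless noted: active means inhibition of at least 30% at 20 µM; inactive means the rest.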

SMILES | LMPTP inh | DNMT1 inh | Scp-1 inhibitor | SUMO1-SIM PPI | STEP block | Scp-1 conf | Scp-1 MG ctr | Scp1 DSF
CCn1c2ccccc2c2nnc(SCC(=O)c3c(N)n(C)c(=O)n(C)c3=O)nc21 | -1 | -17 | 63* | 6 | 12 | -3 | -10 | .
Cc1ccc(C)c(S(=O)(=O)N(C)C2CCS(=O)(=O)C2)c1 (stereo unspecified) | 0 | 0 | -7 | -1 | 2 | . | . | .
CCCCn1c(SCC(=O)NCc2ccco2)nnc1-c1ccoc1C | 1 | 41 | 97* | 22 | 3 | 77* | -12 | -3
CCn1c(C)c2c([n+]1CC)CC(C)(C)CC2=O | -1 | 0 | 55* | -3 | -3 | 75* | -11 | -20
CCc1c(O)nc2sc3ccccc3n2c1=O | 0 | 0 | -7 | -1 | 0 | . | . | .
Cn1c(=O)c2nc3ccccc3nc2n(C)c1=O | 0 | 4 | -5 | -30 | -2 | . | . | .
CCC(C)(C)C1CCC2(CC1)NC(=O)N(CC(=O)N1CCN(c3ccccc3OC)CC1)C2=O (stereo unspecified) | 1 | -3 | . | -12 | 2 | . | . | .
Cc1ccc(-c2csc3ncn(CC#N)c(=O)c23)cc1C | 11 | 21 | 48 | 23 | 20 | . | . | .
COc1ccccc1N(CC(=O)Nc1ccc2c(c1)OCO2)S(=O)(=O)c1ccccc1 | -1 | 1 | 99* | 2 | -2 | 19 | -9 | .
CC(=O)N1CCN(c2ccc(NC(=O)c3cc4ccccc4o3)cc2)CC1 | 0 | -1 | -4 | -2 | 6 | . | . | .
CCc1nnc(NC(=O)CC(C)c2ccccc2)s1 (stereo unspecified) | -1 | 0 | 58* | -4 | 0 | -22 | -17 | .
O=C(O)c1cccc(S(=O)(=O)Nc2ccc(-c3ccccc3)cc2)c1 | -1 | 4 | -1 | 6 | 9 | . | . | .
Cc1ccc(NC2CCCN(C(=O)CCc3scnc3C)C2)cc1C (stereo unspecified) | 1 | 0 | 55* | 2 | -3 | -8 | -10 | .
Cn1c(SCC(=O)Nc2ccccc2)nc(O)cc1=O | -1 | -7 | -4 | 7 | 2 | -7 | -4 | .
CCCn1c(=O)c2sccc2n2c(CCCC(=O)NCc3cccnc3)nnc12 | -1 | 1 | -6 | 4 | -3 | . | . | .
C[N+]1(CC(=O)OCCCc2ccccc2)CCOCC1 | -2 | 2 | 100* | -1 | -5 | 80* | -17 | -10
O=C1C(=O)c2ccccc2C(O)=C1c1ccccc1F | -1 | -3 | -13 | -29 | 3 | . | . | .
Cc1cc(C)n2c(SC/C(O)=C(\C#N)c3nc4ccccc4[nH]3)nnc2n1 | 17 | 49 | 76* | 35 | 0 | 63* | -5 | 11*
CC(=O)c1ccc(OCc2cn(CC(=O)c3ccc(O)cc3)nn2)cc1 | 0 | 37 | -8 | 6 | 2 | . | . | .
CCN1/C(=C\C(C)=O)Sc2ccc(OC)cc21 | -2 | 4 | 96* | -5 | 2 | 10 | -5 | .
O=C(O)C(SC(C(=O)O)c1ccccc1)c1ccccc1 (stereo unspecified) | 1 | 10 | -2 | 1 | 8 | . | . | .
O=C(NNC1=Nc2cccc3cccc1c23)c1ccc(Br)cc1 | 5 | 31 | 5 | 4 | 2 | . | . | .
COc1ccc(-c2csc(NC(=O)C3CC(=O)N(Cc4ccccc4)C3)n2)cc1OC (stereo unspecified) | 1 | -7 | -12 | 6 | -1 | . | . | .
Cc1nnc(NS(=O)(=O)c2ccc(N=Nc3ccc(N)nc3N)cc2)s1 | 18 | 4 | 67* | -10 | 5 | 34* | -6 | 9.1*
Cc1cc(C)nc(SCC(=O)NNS(=O)(=O)c2ccc(C#N)cc2)n1 | -1 | 16 | 54* | 15 | 1 | 62* | 3 | -4
SMILES | LMPTP inh | DNMT1 inh | Scp-1 inhibitor | SUMO1-SIM PPI | STEP block | Scp-1 conf | Scp-1 MG ctr | Scp1 DSF
O=C(O)Cc1sc(N/N=C\c2ccccc2)nc1-c1ccccc1 | 2 | 90* | 54* | 5 | -1 | 75* | -8 | 18*
Cc1cc(C(=O)CSc2nnc(-c3cccs3)n2Cc2ccccc2)c(C)n1C | 1 | -5 | 3 | 3 | -2 | . | . | .
COc1cccc2cc(C(=O)CS(=O)(=O)c3ccc(C)cc3)c(=O)oc12 | 0 | 6 | 66* | -19 | 1 | -7 | -19 | .
Cc1cccc(NC(=O)CN2C(=O)S/C(=C\c3cccn3-c3cccc(C(=O)O)c3)C2=O)c1 | 4 | 26 | 70* | -6 | 11 | 71* | -6 | 11*
O=C(N=Nc1c(O)[nH]c2ccc([N+](=O)[O-])cc12)c1ccccc1Cl | 28 | 6 | 99* | 18 | 73* | 70* | -19 | 16*
CCOc1ccc(/C=C2\SC(=S)N(CCC(=O)Nc3cccc(C(=O)O)c3)C2=O)cc1 | 74* | 0 | 85* | -16 | 54* | 61* | -20 | 37*
CCSC1=N/C(=C\c2ccc(OC)cc2)C(=O)N1 | -1 | 4 | 50* | -13 | -2 | 2 | -3 | .
Cc1ccc(/C=N/NC(=O)CCCOc2ccc(Cl)cc2Cl)cc1[N+](=O)[O-] | 9 | 17 | 58* | 0 | 5 | 38* | -11 | 5
O=C(NCC1CCCO1)c1cccc(F)c1 (stereo unspecified) | -2 | 2 | 4 | 1 | -3 | . | . | .
CCOC(=O)CCCCCC(=O)Nc1ccc2c(c1)CC(=O)N([C@H](C)CO)C[C@H](C)[C@H](CN(C)S(=O)(=O)c1ccc(OC)cc1)O2 | 0 | -10 | -10 | 4 | -1 | . | . | .
O=C(N/N=C/c1ccc([N+](=O)[O-])s1)c1ccncc1 | -1 | -9 | -7 | -28 | 3 | . | . | .
COc1ccccc1Nc1nnc(SCC(=O)N2CCCC2=O)s1 | 0 | 0 | -4 | -6 | 0 | . | . | .
O=C(COC(=O)COc1ccc(Br)cc1)Nc1cccnc1Cl | 0 | -1 | 58* | 2 | 0 | -10 | -12 | .
[O-][n+]1cccc2cccc(O)c21 | -1 | -5 | -10 | -6 | 0 | . | . | .

High-throughput results deposited in PubChem BioAssay by Sanford-Burnham Center for Chemical Genomics.
